Assay results taken from BindingDB's records for doi:10.1021/jm800789h (National Cancer Institute-Frederick, 2009).
*1 amine or outer side, *2 acyl side, *3 side chain or, on linkers, in order; H or OH if unused. Where a SMILES comes first, the peptide text is derived from it. [ ]: non-standard residue; d: D form. The star is where a group is joined. X2 = O=C(c1cc(N=C=S)ccc1-c1c2ccc(=O)cc-2oc2cc(O)ccc12)*; Achc(cis-1,4) = O=C([C@H]1CC[C@@H](N[*:1])CC1)[*:2]; Achc(trans-4) = O=C([C@H]1CC[C@H](N[*:1])CC1)[*:2]; Azetidine3carboxylic = O=C(C1CN([*:1])C1)[*:2]; Phac(3-amino) = O=C(Cc1cccc(N[*:1])c1)[*:2]; X3 = C=CCCN([C@@H](CC(C)C)C(=O)[*:2])[*:1]; pY = N[C@@H](Cc1ccc(OP(=O)(O)O)cc1)C(=O)O; X1 = O=C(C1CN([*:3])CCN1[*:1])[*:2]; Trx = NC[C@H]1CC[C@H](C(=O)O)CC1; X6 = O=C([C@H](O)CCN[*:1])[*:2]; X4 = O=C(CC(O)CN[*:1])[*:2]; 4Amb = NCc1ccc(C(=O)O)cc1; 4Abz = Nc1ccc(C(=O)O)cc1; NH(but-3-enyl) = C=CCCN*; Inp = O=C(O)C1CCNCC1

These molecules were tested against T1, SHC-transforming protein 1 (Homo sapiens, UniProt P29353) (assay: Binding affinity to Shc Src homology 2 domain by fluorescence anisotropy).
T1 sequence (P29353 whole entry): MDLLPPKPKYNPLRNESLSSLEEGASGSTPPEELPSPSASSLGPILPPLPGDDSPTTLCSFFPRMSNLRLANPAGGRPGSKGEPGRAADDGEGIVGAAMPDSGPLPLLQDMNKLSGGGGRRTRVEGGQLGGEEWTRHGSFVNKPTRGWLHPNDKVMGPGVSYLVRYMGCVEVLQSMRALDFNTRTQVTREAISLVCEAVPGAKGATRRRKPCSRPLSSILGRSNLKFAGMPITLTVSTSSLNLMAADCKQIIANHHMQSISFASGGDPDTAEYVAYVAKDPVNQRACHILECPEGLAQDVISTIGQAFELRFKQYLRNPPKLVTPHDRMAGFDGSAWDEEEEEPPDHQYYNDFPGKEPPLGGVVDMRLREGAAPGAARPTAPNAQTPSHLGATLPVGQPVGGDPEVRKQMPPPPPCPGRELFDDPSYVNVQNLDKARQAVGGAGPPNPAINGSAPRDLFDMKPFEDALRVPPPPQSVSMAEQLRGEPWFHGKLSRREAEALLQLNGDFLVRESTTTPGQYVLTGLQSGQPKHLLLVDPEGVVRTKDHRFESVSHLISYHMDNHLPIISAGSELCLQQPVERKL
How it was run: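 Direct binding: 5 nM N-terminal fluorescein-labelled peptide in 10 mM HEPES, 150 mM NaCl pH 7.5 with 10% (v/v) DMSO; Shc SH2 protein serially diluted from 100 μM. Excitation 485 nm, parallel and perpendicular emission at 535 nm. Kd from fitting anisotropy versus protein concentration to a single-site binding model.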
For `CC(C)C[C@H](NC(=O)CNC(=O)[C@H](CCC(N)=O)NC(=O)[C@H](Cc1ccc(OP(=O)(O)O)cc1)NC(=O)[C@H](O)CCNC(=O)c1cc(N=C=S)ccc1-c1c2ccc(=O)cc-2oc2cc(O)ccc12)C(=O)N[C@@H](CO)C(N)=O` [4-((2S,5S,11S,14S)-1-amino-11-(3-amino-3-oxopropyl)-14-((R)-2-hydroxy-4-(2-(6-hydroxy-3-oxo-3H-xanthen-9-yl)-5-isothiocyanatobenzamido)butanamido)-2-(hydroxymethyl)-5-isobutyl-1,4,7,10,13-pentaoxo-3,6,9,12-tetraazapentadecan-15-yl)phenyl dihydrogen phosphate] (X2-[X6][pY]QGLS-NH2), the Kd was 9 µM.
With `CC(C)C[C@H](NC(=O)CNC(=O)[C@H](CCC(N)=O)NC(=O)[C@H](Cc1ccc(OP(=O)(O)O)cc1)NC(=O)C1CN(C(=O)c2cc(N=C=S)ccc2-c2c3ccc(=O)cc-3oc3cc(O)ccc23)C1)C(=O)N[C@@H](CO)C(N)=O` [4-((2S,5S,11S,14S)-1-amino-11-(3-amino-3-oxopropyl)-14-(1-(2-(6-hydroxy-3-oxo-3H-xanthen-9-yl)-5-isothiocyanatobenzoyl)azetidine-3-carboxamido)-2-(hydroxymethyl)-5-isobutyl-1,4,7,10,13-pentaoxo-3,6,9,12-tetraazapentadecan-15-yl)phenyl dihydrogen phosphate] (X2-[Azetidine3carboxylic][pY]QGLS-NH2) the Kd was 5.3 µM.
In the case of `CC(C)C[C@H](NC(=O)CNC(=O)[C@H](CCC(N)=O)NC(=O)[C@H](Cc1ccc(OP(=O)(O)O)cc1)NC(=O)[C@H]1CC[C@H](NC(=O)c2cc(N=C=S)ccc2-c2c3ccc(=O)cc-3oc3cc(O)ccc23)CC1)C(=O)N[C@@H](CO)C(N)=O` [trans-4-((2S,5S,11S,14S)-1-amino-11-(3-amino-3-oxopropyl)-14-(4-(2-(6-hydroxy-3-oxo-3H-xanthen-9-yl)-5-isothiocyanatobenzamido)cyclohexanecarboxamido)-2-(hydroxymethyl)-5-isobutyl-1,4,7,10,13-pentaoxo-3,6,9,12-tetraazapentadecan-15-yl)phenyl dihydrogen phosphate] (X2-[Achc(trans-4)][pY]QGLS-NH2), the Kd is reported as 25.4 µM.
For `CC(C)C[C@H](NC(=O)CNC(=O)[C@H](CCC(N)=O)NC(=O)[C@H](Cc1ccc(OP(=O)(O)O)cc1)NC(=O)[C@H]1CC[C@H](CNC(=O)c2cc(N=C=S)ccc2-c2c3ccc(=O)cc-3oc3cc(O)ccc23)CC1)C(=O)N[C@@H](CO)C(N)=O` [trans-4-((2S,5S,11S,14S)-1-amino-11-(3-amino-3-oxopropyl)-14-(4-((2-(6-hydroxy-3-oxo-3H-xanthen-9-yl)-5-isothiocyanatobenzamido)methyl)cyclohexanecarboxamido)-2-(hydroxymethyl)-5-isobutyl-1,4,7,10,13-pentaoxo-3,6,9,12-tetraazapentadecan-15-yl)phenyl dihydrogen phosphate] ({X2-Trx}-[pY]QGLS-NH2), the Kd was 18 µM.
`CC(C)C[C@H](NC(=O)CNC(=O)[C@H](CCC(N)=O)NC(=O)[C@H](Cc1ccc(OP(=O)(O)O)cc1)NC(=O)Cc1cccc(NC(=O)c2cc(N=C=S)ccc2-c2c3ccc(=O)cc-3oc3cc(O)ccc23)c1)C(=O)N[C@@H](CO)C(N)=O` [4-((2S,5S,11S,14S)-1-amino-11-(3-amino-3-oxopropyl)-14-(2-(3-(2-(6-hydroxy-3-oxo-3H-xanthen-9-yl)-5-isothiocyanatobenzamido)phenyl)acetamido)-2-(hydroxymethyl)-5-isobutyl-1,4,7,10,13-pentaoxo-3,6,9,12-tetraazapentadecan-15-yl)phenyl dihydrogen phosphate] (X2-[Phac(3-amino)][pY]QGLS-NH2) showed a Kd of 0.77 µM.
In the case of `CC(C)C[C@H](NC(=O)CNC(=O)[C@H](CCC(N)=O)NC(=O)[C@H](Cc1ccc(OP(=O)(O)O)cc1)NC(=O)CC(O)CNC(=O)c1cc(N=C=S)ccc1-c1c2ccc(=O)cc-2oc2cc(O)ccc12)C(=O)N[C@@H](CO)C(N)=O` (stereo partly drawn) [4-((2S,5S,11S,14S)-1-amino-11-(3-amino-3-oxopropyl)-14-(3-hydroxy-4-(2-(6-hydroxy-3-oxo-3H-xanthen-9-yl)-5-isothiocyanatobenzamido)butanamido)-2-(hydroxymethyl)-5-isobutyl-1,4,7,10,13-pentaoxo-3,6,9,12-tetraazapentadecan-15-yl)phenyl dihydrogen phosphate] (X2-[X4][pY]QGLS-NH2), the Kd is reported as 8.6 µM.
`CC(C)C[C@H](NC(=O)CNC(=O)[C@H](CCC(N)=O)NC(=O)[C@H](Cc1ccc(OP(=O)(O)O)cc1)NC(=O)C1CCN(C(=O)c2cc(N=C=S)ccc2-c2c3ccc(=O)cc-3oc3cc(O)ccc23)CC1)C(=O)N[C@@H](CO)C(N)=O` [4-((2S,5S,11S,14S)-1-amino-11-(3-amino-3-oxopropyl)-14-(1-(2-(6-hydroxy-3-oxo-3H-xanthen-9-yl)-5-isothiocyanatobenzoyl)piperidine-4-carboxamido)-2-(hydroxymethyl)-5-isobutyl-1,4,7,10,13-pentaoxo-3,6,9,12-tetraazapentadecan-15-yl)phenyl dihydrogen phosphate] ({X2-Inp}-[pY]QGLS-NH2) showed a Kd of 14.2 µM.
`CC(C)C[C@H](NC(=O)CNC(=O)[C@H](CCC(N)=O)NC(=O)[C@H](Cc1ccc(OP(=O)(O)O)cc1)NC(=O)[C@H]1CC[C@@H](NC(=O)c2cc(N=C=S)ccc2-c2c3ccc(=O)cc-3oc3cc(O)ccc23)CC1)C(=O)N[C@@H](CO)C(N)=O` [cis-4-((2S,5S,11S,14S)-1-amino-11-(3-amino-3-oxopropyl)-14-(4-(2-(6-hydroxy-3-oxo-3H-xanthen-9-yl)-5-isothiocyanatobenzamido)cyclohexanecarboxamido)-2-(hydroxymethyl)-5-isobutyl-1,4,7,10,13-pentaoxo-3,6,9,12-tetraazapentadecan-15-yl)phenyl dihydrogen phosphate] (X2-[Achc(cis-1,4)][pY]QGLS-NH2) was tested, and the Kd was 0.5 µM.
`CC(C)C[C@H](NC(=O)CNC(=O)[C@H](CCC(N)=O)NC(=O)[C@H](Cc1ccc(OP(=O)(O)O)cc1)NC(=O)c1ccc(NC(=O)c2cc(N=C=S)ccc2-c2c3ccc(=O)cc-3oc3cc(O)ccc23)cc1)C(=O)N[C@@H](CO)C(N)=O` [4-((2S,5S,11S,14S)-1-amino-11-(3-amino-3-oxopropyl)-14-(4-(2-(6-hydroxy-3-oxo-3H-xanthen-9-yl)-5-isothiocyanatobenzamido)benzamido)-2-(hydroxymethyl)-5-isobutyl-1,4,7,10,13-pentaoxo-3,6,9,12-tetraazapentadecan-15-yl)phenyl dihydrogen phosphate] ({X2-4Abz}-[pY]QGLS-NH2) showed a Kd of 23.9 µM.
`CC(C)C[C@H](NC(=O)CNC(=O)[C@H](CCC(N)=O)NC(=O)[C@H](Cc1ccc(OP(=O)(O)O)cc1)NC(=O)c1ccc(CNC(=O)c2cc(N=C=S)ccc2-c2c3ccc(=O)cc-3oc3cc(O)ccc23)cc1)C(=O)N[C@@H](CO)C(N)=O` [4-((2S,5S,11S,14S)-1-amino-11-(3-amino-3-oxopropyl)-14-(4-((2-(6-hydroxy-3-oxo-3H-xanthen-9-yl)-5-isothiocyanatobenzamido)methyl)benzamido)-2-(hydroxymethyl)-5-isobutyl-1,4,7,10,13-pentaoxo-3,6,9,12-tetraazapentadecan-15-yl)phenyl dihydrogen phosphate] ({X2-4Amb}-[pY]QGLS-NH2) was tested, and the Kd was 12.3 µM.
For `CC(C)C[C@H](NC(=O)CNC(=O)[C@H](CCC(N)=O)NC(=O)[C@H](Cc1ccc(OP(=O)(O)O)cc1)NC(=O)C1CN(C(=O)c2cc(N=C=S)ccc2-c2c3ccc(=O)cc-3oc3cc(O)ccc23)CCN1)C(=O)N[C@@H](CO)C(N)=O` (stereo partly drawn) [4-((2S,5S,11S,14S)-1-amino-11-(3-amino-3-oxopropyl)-14-(4-(2-(6-hydroxy-3-oxo-3H-xanthen-9-yl)-5-isothiocyanatobenzoyl)piperazine-2-carboxamido)-2-(hydroxymethyl)-5-isobutyl-1,4,7,10,13-pentaoxo-3,6,9,12-tetraazapentadecan-15-yl)phenyl dihydrogen phosphate] (H-[X1](X2)[pY]QGLS-NH2), the Kd was 9.5 µM.

What follows are molecules tested against T1, SHC-transforming protein 1 (assay: Displacement of FITC-tagged NH-(CH2)4-CO-phospho-tyrosine-glutamine-glycine-leucine-serine-amide from Shc Src homology 2 domain by fluorescence anisotropy competition assay).
How it was run: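 Competition: preformed complex of 2 μM Shc SH2 protein with 10 nM FITC-labelled reference peptide in HEPES/NaCl pH 7.5 buffer, 10% DMSO; unlabelled peptides serially diluted from 500 μM. Anisotropy read at 485/535 nm. Fractional binding fitted with an order-3 spline with three knots; IC50 taken where the spline reaches one half.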
In the case of `C=CCCNC(=O)[C@H](CC(C)C)N(CCC=C)C(=O)CNC(=O)[C@H](CCC(N)=O)NC(=O)[C@H](Cc1ccc(OP(=O)(O)O)cc1)NC(C)=O` [4-((2S,5S,11S)-2-acetamido-5-(3-amino-3-oxopropyl)-10-(but-3-enyl)-11-isobutyl-3,6,9,12-tetraoxo-4,7,10,13-tetraazaheptadec-16-enyl)phenyl dihydrogen phosphate], the IC50 is reported as 84 µM.
`C=CCCNC(=O)[C@H](CO)NC(=O)[C@H](CC(C)C)N(CCC=C)C(=O)CNC(=O)[C@H](CCC(N)=O)NC(=O)[C@H](Cc1ccc(OP(=O)(O)O)cc1)NC(C)=O` [4-((2S,5S,11S,14S)-2-acetamido-5-(3-amino-3-oxopropyl)-10-(but-3-enyl)-14-(hydroxymethyl)-11-isobutyl-3,6,9,12,15-pentaoxo-4,7,10,13,16-pentaazaicos-19-enyl)phenyl dihydrogen phosphate] (Ac-[pY]QG[X3]S-{NH(but-3-enyl)}) gave an IC50 of 89 µM.
